# Assay results as given in ChEMBL document CHEMBL1671627, “Increasing trends in antimicrobial resistance among clinically important anaerobes and Bacteroides fragilis isolates causing nosocomial infections: emerging resistance to carbapenems” (2008).
# Assays:
# Phocaeicola vulgatus = assay: Antibacterial activity against beta-lactamase producing Bacteroides vulgatus by CLSI agar dilution method in presence of clavulanate; type: functional
# Outline: (§1)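 CLSI agar dilution MICs for anaerobic blood isolates (nonduplicate) collected from bloodstream-infection patients at a Taiwanese tertiary hospital, January–December 2006. Isolates were spotted by Steers replicator onto supplemented Brucella blood agar and incubated anaerobically for 48 h at 35°C. MIC was the lowest drug concentration inhibiting growth. Each run included B. fragilis ATCC 25285, B. thetaiotaomicron ATCC 29741 and E. lentum ATCC 43055 as quality-control strains.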
# Bacteroides uniformis [1] = assay: Antibacterial activity against beta-lactamase producing Bacteroides uniformis assessed as susceptible isolates by CLSI agar dilution method in presence of clavulanate; type: functional
# Outline: (§2)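 Agar dilution per CLSI guidelines on nonduplicate anaerobic bloodstream isolates collected at NTUH, January to December 2006. Isolates were spotted by Steers replicator onto supplemented Brucella blood agar and incubated anaerobically for 48 h at 35°C. MIC was the lowest drug concentration that inhibited growth. B. fragilis ATCC 25285, B. thetaiotaomicron ATCC 29741 and E. lentum ATCC 43055 were run as QC in each run.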
# Bacteroides caccae [2] = assay: Antibacterial activity against beta-lactamase producing Bacteroides caccae by CLSI agar dilution method in presence of clavulanate; type: functional; outline: as §2
# [3] = test system: Fusobacterium necrophorum; assay: Antibacterial activity against Fusobacterium necrophorum by CLSI agar dilution method in presence of clavulanate; type: functional; outline: as §2
# Fusobacterium varium [4] = assay: Antibacterial activity against Fusobacterium varium assessed as resistant isolates by CLSI agar dilution method in presence of clavulanate; type: functional
# Outline: (§3)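 207 nonduplicate anaerobic blood isolates from patients with bloodstream infections at NTUH, collected January–December 2006. MICs were determined by agar dilution following CLSI guidelines. Inocula were applied with a Steers replicator onto supplemented Brucella blood agar and incubated 48 h at 35°C in an anaerobic chamber. MIC was the lowest concentration inhibiting growth. B. fragilis ATCC 25285, B. thetaiotaomicron ATCC 29741 and E. lentum ATCC 43055 served as controls in each run.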
# Prevotella intermedia [5] = assay: Antibacterial activity against Prevotella intermedia assessed as susceptible isolates by CLSI agar dilution method in presence of clavulanate; type: functional; outline: as §2
# Prevotella intermedia [6] = assay: Antibacterial activity against Prevotella intermedia assessed as resistant isolates by CLSI agar dilution method in presence of clavulanate; type: functional; outline: as §3
# Clostridium perfringens = assay: microbe, parasite or virus in culture; type: functional
# Clostridium tertium = assay: Antibacterial activity against beta-lactamase producing Clostridium tertium by CLSI agar dilution method in presence of clavulanate; type: functional; outline: as §1
# Bacteroides fragilis [7] = assay: Antibacterial activity against Bacteroides fragilis by CLSI agar dilution method in presence of clavulanate; type: functional; outline: as §2
# [8] = test system: Bacteroides thetaiotaomicron; assay: Antibacterial activity against beta-lactamase producing Bacteroides thetaiotaomicron by CLSI agar dilution method in presence of clavulanate; type: functional; outline: as §2
# [9] = test system: Clostridium paraputrificum; assay: Antibacterial activity against beta-lactamase producing Clostridium paraputrificum assessed as susceptible isolates by CLSI agar dilution method in presence of clavulanate; type: functional; outline: as §1
# Finegoldia magna [10] = assay: Antibacterial activity against beta-lactamase producing Finegoldia magna by CLSI agar dilution method in presence of clavulanate; type: functional; outline: as §1
# Bacteroides fragilis [11] = assay: Antibacterial activity against Bacteroides fragilis assessed as resistant isolates by CLSI agar dilution method in presence of Tazobactam; type: functional; outline: as §3
# [12] = test system: Bacteroides thetaiotaomicron; assay: Antibacterial activity against beta-lactamase producing Bacteroides thetaiotaomicron assessed as susceptible isolates by CLSI agar dilution method; type: functional
# [13] = test system: Bacteroides thetaiotaomicron; assay: Antibacterial activity against beta-lactamase producing Bacteroides thetaiotaomicron assessed as resistant isolates by CLSI agar dilution method; type: functional
# Bacteroides uniformis [14] = assay: Antibacterial activity against beta-lactamase producing Bacteroides uniformis assessed as resistant isolates by CLSI agar dilution method; type: functional
# Bacteroides caccae [15] = assay: Antibacterial activity against beta-lactamase producing Bacteroides caccae by CLSI agar dilution method; type: functional
# Bacteroides caccae [16] = assay: Antibacterial activity against beta-lactamase producing Bacteroides caccae assessed as resistant isolates by CLSI agar dilution method in presence of Tazobactam; type: functional; outline: as §3
# Fusobacterium varium [17] = assay: Antibacterial activity against Fusobacterium varium by CLSI agar dilution method; type: functional
# Fusobacterium mortiferum = assay: Antibacterial activity against Fusobacterium mortiferum assessed as resistant isolates by CLSI agar dilution method; type: functional
# Fusobacterium varium [18] = assay: Antibacterial activity against Fusobacterium varium assessed as susceptible isolates by CLSI agar dilution method in presence of Tazobactam; type: functional; outline: as §2
# Fusobacterium varium [19] = assay: Antibacterial activity against Fusobacterium varium assessed as resistant isolates by CLSI agar dilution method in presence of Tazobactam; type: functional; outline: as §3
# Fusobacterium nucleatum = assay: Antibacterial activity against Fusobacterium nucleatum assessed as resistant isolates by CLSI agar dilution method in presence of Tazobactam; type: functional; outline: as §3
# Prevotella intermedia [20] = assay: Antibacterial activity against Prevotella intermedia by CLSI agar dilution method; type: functional
# Prevotella bivia = assay: Antibacterial activity against Prevotella bivia by CLSI agar dilution method in presence of Tazobactam; type: functional; outline: as §2
# Prevotella intermedia [21] = assay: Antibacterial activity against Prevotella intermedia assessed as susceptible isolates by CLSI agar dilution method; type: functional
# [22] = test system: Prevotella melaninogenica; assay: Antibacterial activity against Prevotella melaninogenica assessed as resistant isolates by CLSI agar dilution method; type: functional
# [23] = test system: Prevotella melaninogenica; assay: Antibacterial activity against Prevotella melaninogenica assessed as susceptible isolates by CLSI agar dilution method in presence of Tazobactam; type: functional; outline: as §2
# Prevotella buccae = assay: Antibacterial activity against Prevotella buccae assessed as resistant isolates by CLSI agar dilution method in presence of Tazobactam; type: functional, Segatella buccae; outline: as §3
# Prevotella intermedia [24] = assay: Antibacterial activity against Prevotella intermedia assessed as resistant isolates by CLSI agar dilution method in presence of Tazobactam; type: functional; outline: as §3
# [25] = test system: Clostridium paraputrificum; assay: Antibacterial activity against beta-lactamase producing Clostridium paraputrificum by CLSI agar dilution method; type: functional
# Clostridium septicum = assay: Antibacterial activity against beta-lactamase producing Clostridium septicum assessed as susceptible isolates by CLSI agar dilution method; type: functional
# [26] = test system: Clostridium paraputrificum; assay: Antibacterial activity against beta-lactamase producing Clostridium paraputrificum assessed as resistant isolates by CLSI agar dilution method; type: functional
# [27] = test system: Peptostreptococcus anaerobius; assay: Antibacterial activity against beta-lactamase producing Peptostreptococcus anaerobius assessed as resistant isolates by CLSI agar dilution method; type: functional
# Parvimonas micra [28] = assay: Antibacterial activity against beta-lactamase producing Micromonas micros assessed as susceptible isolates by CLSI agar dilution method; type: functional
# Parvimonas micra [29] = assay: Antibacterial activity against beta-lactamase producing Micromonas micros assessed as susceptible isolates by CLSI agar dilution method in presence of Tazobactam; type: functional; outline: as §1
# [30] = test system: Peptoniphilus asaccharolyticus; assay: Antibacterial activity against beta-lactamase producing Peptoniphilus asaccharolyticus by CLSI agar dilution method; type: functional
# Finegoldia magna [31] = assay: Antibacterial activity against beta-lactamase producing Finegoldia magna by CLSI agar dilution method; type: functional
compound,measurement,setting,value
CC1(C)S[C@@H]2[C@H](NC(=O)[C@H](N)c3ccc(O)cc3)C(=O)N2[C@H]1C(=O)O [AMOXICILLIN],MIC50,Phocaeicola vulgatus,8 µg/mL
same,MIC90,Phocaeicola vulgatus,32 µg/mL
same,Activity,Bacteroides uniformis [1],53%
same,MIC50,Bacteroides caccae [2],8 µg/mL
same,MIC90,Bacteroides caccae [2],32 µg/mL
same,MIC50,[3],2 µg/mL
same,MIC90,[3],4 µg/mL
same,Activity,Fusobacterium varium [4],7%
same,Activity,Prevotella intermedia [5],81%
same,Activity,Prevotella intermedia [6],6%
same,MIC50,Clostridium perfringens,0.5 µg/mL
same,MIC90,Clostridium perfringens,2 µg/mL
same,MIC50,Clostridium tertium,0.5 µg/mL
same,MIC90,Clostridium tertium,2 µg/mL
same,MIC50,Bacteroides fragilis [7],4 µg/mL
same,MIC90,Bacteroides fragilis [7],32 µg/mL
same,MIC,[8],4 µg/mL
same,MIC50,[8],4 µg/mL
same,MIC90,[8],32 µg/mL
same,Activity,[9],96%
same,MIC50,Finegoldia magna [10],0.25 µg/mL
same,MIC90,Finegoldia magna [10],2 µg/mL
CCN1CCN(C(=O)N[C@@H](C(=O)N[C@@H]2C(=O)N3[C@@H]2SC(C)(C)[C@@H]3C(=O)O)c2ccccc2)C(=O)C1=O [PIPERACILLIN],Activity,Bacteroides fragilis [11],2%
same,Activity,[12],63%
same,Activity,[13],37%
same,Activity,Bacteroides uniformis [14],65%
same,MIC50,Bacteroides caccae [15],> 128 µg/mL
same,MIC90,Bacteroides caccae [15],> 128 µg/mL
same,Activity,Bacteroides caccae [16],4%
same,MIC50,Fusobacterium varium [17],2 µg/mL
same,MIC90,Fusobacterium varium [17],8 µg/mL
same,Activity,Fusobacterium mortiferum,10%
same,Activity,Fusobacterium varium [18],100%
same,Activity,Fusobacterium varium [19],0%
same,Activity,Fusobacterium nucleatum,0%
same,MIC50,Prevotella intermedia [20],16 µg/mL
same,MIC90,Prevotella intermedia [20],128 µg/mL
same,MIC,Prevotella bivia,0.03 µg/mL
same,MIC50,Prevotella bivia,0.03 µg/mL
same,MIC90,Prevotella bivia,1 µg/mL
same,Activity,Prevotella intermedia [21],71%
same,Activity,[22],22%
same,Activity,[23],100%
same,Activity,Prevotella buccae,0%
same,Activity,Prevotella intermedia [24],0%
same,MIC50,[25],0.25 µg/mL
same,MIC90,[25],2 µg/mL
same,Activity,Clostridium septicum,100%
same,Activity,[26],0%
same,Activity,[27],3%
same,Activity,Parvimonas micra [28],97%
same,Activity,Parvimonas micra [29],97%
same,MIC50,[30],0.12 µg/mL
same,MIC90,[30],8 µg/mL
same,MIC50,Finegoldia magna [31],0.12 µg/mL
same,MIC90,Finegoldia magna [31],8 µg/mL
